Assay results published in PMC7654701 (Chemical communications (Cambridge, England), 2020).
Blank lines part the entries; values can stand above or below the molecule they belong to.

How the values were obtained:
class I HDACs = settings: cited from earlier work
HDAC3 = HDAC3 (Homo sapiens, UniProt O15379); assay: Western blot analysis of HDAC3 degradation in breast cancer cells; type: cell-based
Outline: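 MDA-MB-468 cells were treated with test compound for 14 h, and HDAC3 was assessed by western blot with band intensity normalized to α-tubulin. For the mechanism arm, cells were pretreated for 1 h with 1 μM MG132 or 10 μM VHL032 before 125 nM compound. A time course used 125 nM. For washout, cells got 125 nM for 14 h, then drug-free medium for additional time.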

HDACs = assay: HDAC-Glo I/II Assays; type: biochemical; settings: Table S1
HDAC1 = HDAC1 (Homo sapiens, UniProt Q13547); assay: Western blot analysis of HDAC1 protein level in breast cancer cells; type: cell-based; settings: MDA-MB-468 cells, 14 h treatment
Outline: (§1)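 MDA-MB-468 cells were treated with test compound for 14 h, then the HDAC isoform protein level was assessed by western blot.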

HDAC2 = HDAC2 (Homo sapiens, UniProt Q92769); assay: Western blot analysis of HDAC2 protein level in breast cancer cells; type: cell-based; settings: MDA-MB-468 cells, 14 h treatment
Outline: as §1

HDAC6 = target: T1, HDAC6 (Homo sapiens, UniProt Q9UBN7); assay: Western blot analysis of HDAC6 protein level in MDA-MB-468 cells; type: cell-based; settings: 14 h treatment
T1 sequence (Q9UBN7 1-1215): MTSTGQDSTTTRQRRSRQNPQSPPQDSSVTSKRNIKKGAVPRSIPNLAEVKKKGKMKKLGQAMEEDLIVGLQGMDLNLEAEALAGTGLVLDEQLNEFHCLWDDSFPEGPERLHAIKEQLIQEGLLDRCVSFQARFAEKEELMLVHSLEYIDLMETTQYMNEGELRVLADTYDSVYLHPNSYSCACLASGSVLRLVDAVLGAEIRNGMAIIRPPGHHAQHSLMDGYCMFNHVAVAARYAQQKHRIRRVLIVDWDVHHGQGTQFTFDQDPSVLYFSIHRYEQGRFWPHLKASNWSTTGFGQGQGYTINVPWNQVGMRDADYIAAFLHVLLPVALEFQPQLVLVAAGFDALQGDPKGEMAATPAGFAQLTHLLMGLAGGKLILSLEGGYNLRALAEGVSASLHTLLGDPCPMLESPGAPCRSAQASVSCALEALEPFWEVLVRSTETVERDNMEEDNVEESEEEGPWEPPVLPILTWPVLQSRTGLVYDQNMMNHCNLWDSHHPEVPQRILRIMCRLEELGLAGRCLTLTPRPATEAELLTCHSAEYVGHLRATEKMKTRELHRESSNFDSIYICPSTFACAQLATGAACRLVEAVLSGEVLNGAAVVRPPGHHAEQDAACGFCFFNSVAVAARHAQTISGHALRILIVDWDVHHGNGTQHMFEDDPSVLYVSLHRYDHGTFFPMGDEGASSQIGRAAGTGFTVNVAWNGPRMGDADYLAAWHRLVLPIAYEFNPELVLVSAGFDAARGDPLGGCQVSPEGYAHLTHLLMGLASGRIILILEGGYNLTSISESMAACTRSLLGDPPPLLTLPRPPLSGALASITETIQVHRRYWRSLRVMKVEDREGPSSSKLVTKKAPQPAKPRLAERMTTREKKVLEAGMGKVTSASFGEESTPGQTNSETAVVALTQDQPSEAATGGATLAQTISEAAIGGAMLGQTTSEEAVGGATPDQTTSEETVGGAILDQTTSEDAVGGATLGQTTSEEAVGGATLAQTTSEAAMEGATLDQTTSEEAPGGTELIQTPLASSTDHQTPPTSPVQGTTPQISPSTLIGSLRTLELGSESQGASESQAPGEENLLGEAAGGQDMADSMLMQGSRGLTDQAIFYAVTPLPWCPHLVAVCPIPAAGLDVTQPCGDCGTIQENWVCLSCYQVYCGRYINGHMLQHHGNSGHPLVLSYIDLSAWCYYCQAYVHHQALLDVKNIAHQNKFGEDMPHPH
Outline: as §1

[1] = system: histone acetylation at H3K27 and H4K5; assay: Western blot analysis of histone acetylation; type: cell-based
T47D = assay: Colony formation assay; type: cell-based; settings: T47D breast cancer cells
Outline: (§2)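 Cells were grown with test compound, and the medium with freshly added compound was replaced every five days until colonies reached suitable size. Colonies were then stained. Four biological replicates.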

HCC1143 = assay: Colony formation assay; type: cell-based; settings: HCC1143 breast cancer cells
Outline: as §2

BT549 = assay: Colony formation assay; type: cell-based; settings: BT549 breast cancer cells
Outline: as §2

MDA-MB-468 cells = assay: Colony formation assay; type: cell-based; settings: difference was moderate
Outline: as §2

Cytotoxicity = type: cell-based; settings: Fig. S3

HDAC3, sequence (O15379 whole entry): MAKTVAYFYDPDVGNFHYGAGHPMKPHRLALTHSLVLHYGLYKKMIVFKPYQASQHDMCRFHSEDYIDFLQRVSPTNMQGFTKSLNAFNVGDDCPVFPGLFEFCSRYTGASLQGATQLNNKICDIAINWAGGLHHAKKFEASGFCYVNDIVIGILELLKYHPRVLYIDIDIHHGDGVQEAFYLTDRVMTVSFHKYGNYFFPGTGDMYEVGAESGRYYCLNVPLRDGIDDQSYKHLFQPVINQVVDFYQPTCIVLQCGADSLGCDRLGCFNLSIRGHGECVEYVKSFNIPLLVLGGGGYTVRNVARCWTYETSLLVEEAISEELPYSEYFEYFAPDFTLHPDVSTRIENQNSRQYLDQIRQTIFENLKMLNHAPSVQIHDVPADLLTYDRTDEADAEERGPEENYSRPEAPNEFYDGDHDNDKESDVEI
HDAC3, sequence (Q9Y618 whole entry partner): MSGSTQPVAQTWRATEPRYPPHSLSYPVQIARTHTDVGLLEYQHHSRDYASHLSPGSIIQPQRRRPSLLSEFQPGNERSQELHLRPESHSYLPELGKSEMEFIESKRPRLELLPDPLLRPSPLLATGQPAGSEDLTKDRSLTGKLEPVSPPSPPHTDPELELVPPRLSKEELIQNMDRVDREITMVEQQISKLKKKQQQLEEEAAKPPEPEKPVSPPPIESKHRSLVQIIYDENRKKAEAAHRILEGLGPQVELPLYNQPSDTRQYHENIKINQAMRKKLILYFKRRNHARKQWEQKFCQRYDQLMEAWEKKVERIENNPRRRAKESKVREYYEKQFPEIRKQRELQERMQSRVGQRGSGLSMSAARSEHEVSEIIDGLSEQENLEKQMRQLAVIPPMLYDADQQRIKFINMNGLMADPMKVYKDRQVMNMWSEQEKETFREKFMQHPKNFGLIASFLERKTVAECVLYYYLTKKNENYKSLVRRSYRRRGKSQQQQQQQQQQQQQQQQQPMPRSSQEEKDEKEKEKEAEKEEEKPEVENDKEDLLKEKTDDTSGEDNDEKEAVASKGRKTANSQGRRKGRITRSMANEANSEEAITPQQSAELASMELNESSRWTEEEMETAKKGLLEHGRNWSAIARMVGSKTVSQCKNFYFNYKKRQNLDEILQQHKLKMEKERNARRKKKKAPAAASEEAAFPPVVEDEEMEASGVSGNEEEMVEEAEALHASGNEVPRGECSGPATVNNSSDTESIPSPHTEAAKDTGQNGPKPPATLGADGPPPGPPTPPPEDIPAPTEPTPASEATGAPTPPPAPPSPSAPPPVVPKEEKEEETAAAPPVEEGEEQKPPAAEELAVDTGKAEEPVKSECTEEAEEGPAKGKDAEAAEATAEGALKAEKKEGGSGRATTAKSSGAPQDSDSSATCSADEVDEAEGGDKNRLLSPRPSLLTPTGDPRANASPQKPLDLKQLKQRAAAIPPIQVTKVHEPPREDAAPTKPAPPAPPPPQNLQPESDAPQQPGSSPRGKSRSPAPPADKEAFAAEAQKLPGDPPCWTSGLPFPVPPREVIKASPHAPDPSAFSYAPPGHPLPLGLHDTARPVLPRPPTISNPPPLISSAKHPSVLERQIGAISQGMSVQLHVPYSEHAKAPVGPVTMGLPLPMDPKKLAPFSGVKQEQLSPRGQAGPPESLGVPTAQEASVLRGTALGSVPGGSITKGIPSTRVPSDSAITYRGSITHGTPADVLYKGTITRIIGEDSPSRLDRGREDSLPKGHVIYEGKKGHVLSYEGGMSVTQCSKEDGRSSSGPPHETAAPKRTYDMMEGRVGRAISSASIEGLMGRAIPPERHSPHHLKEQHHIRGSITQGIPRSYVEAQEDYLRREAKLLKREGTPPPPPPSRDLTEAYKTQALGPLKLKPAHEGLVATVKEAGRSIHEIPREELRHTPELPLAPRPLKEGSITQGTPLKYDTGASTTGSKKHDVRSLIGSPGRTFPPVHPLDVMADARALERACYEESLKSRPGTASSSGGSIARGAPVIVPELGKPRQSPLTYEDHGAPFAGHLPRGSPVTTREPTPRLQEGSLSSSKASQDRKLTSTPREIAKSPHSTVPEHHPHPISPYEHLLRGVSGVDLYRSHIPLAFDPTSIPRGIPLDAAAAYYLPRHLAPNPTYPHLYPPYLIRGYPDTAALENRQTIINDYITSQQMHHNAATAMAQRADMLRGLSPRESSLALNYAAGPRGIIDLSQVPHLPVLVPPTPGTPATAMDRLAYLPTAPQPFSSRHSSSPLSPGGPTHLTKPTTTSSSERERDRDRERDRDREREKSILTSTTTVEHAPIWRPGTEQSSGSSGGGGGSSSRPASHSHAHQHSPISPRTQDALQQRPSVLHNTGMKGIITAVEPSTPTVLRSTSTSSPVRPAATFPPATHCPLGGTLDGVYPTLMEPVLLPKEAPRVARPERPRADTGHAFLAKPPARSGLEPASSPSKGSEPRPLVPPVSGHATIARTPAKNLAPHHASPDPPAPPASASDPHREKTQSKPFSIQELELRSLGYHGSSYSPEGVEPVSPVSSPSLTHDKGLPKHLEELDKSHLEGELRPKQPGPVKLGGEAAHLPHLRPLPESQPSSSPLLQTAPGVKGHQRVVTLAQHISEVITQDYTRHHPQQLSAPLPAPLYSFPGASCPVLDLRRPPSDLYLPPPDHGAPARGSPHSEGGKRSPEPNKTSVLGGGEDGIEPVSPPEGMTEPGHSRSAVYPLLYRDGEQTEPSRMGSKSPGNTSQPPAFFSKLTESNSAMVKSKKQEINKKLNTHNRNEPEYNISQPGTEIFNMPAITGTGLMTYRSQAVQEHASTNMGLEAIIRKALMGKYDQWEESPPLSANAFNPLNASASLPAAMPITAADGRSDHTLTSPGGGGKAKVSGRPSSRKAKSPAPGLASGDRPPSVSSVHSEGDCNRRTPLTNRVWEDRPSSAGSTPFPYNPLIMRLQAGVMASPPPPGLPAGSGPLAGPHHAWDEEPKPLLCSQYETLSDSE
HDAC2, sequence (Q92769 whole entry): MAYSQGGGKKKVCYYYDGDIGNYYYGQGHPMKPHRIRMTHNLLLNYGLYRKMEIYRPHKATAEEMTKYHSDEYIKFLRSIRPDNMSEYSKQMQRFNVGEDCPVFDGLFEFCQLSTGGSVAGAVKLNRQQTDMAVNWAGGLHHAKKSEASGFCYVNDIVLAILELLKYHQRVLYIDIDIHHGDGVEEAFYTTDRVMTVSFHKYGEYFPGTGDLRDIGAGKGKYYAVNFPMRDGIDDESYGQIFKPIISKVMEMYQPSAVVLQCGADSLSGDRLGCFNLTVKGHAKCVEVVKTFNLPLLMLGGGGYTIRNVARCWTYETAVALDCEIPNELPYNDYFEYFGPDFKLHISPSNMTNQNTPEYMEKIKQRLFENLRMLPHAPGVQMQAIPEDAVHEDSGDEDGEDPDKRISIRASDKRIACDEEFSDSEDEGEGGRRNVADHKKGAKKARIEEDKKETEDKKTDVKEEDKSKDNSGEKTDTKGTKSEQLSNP
HDAC1, sequence (Q13547 whole entry, canonical isoform): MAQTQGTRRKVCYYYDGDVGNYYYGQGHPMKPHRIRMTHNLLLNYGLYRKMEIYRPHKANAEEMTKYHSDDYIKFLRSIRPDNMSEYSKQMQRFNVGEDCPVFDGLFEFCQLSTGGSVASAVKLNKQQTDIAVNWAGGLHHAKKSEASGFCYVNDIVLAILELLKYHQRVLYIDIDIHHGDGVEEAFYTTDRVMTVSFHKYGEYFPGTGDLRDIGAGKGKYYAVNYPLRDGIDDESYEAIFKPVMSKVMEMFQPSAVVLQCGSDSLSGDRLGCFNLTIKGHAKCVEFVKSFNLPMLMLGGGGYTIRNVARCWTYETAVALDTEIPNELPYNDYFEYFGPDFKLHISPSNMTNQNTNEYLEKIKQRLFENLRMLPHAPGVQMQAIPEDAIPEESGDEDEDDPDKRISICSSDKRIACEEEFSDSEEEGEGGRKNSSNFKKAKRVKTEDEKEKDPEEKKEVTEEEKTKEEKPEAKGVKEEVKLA

Structure (SMILES): CCCCNNC(=O)c1ccc(-c2ccccc2)cc1 [SR-3558]
- HDAC isozyme binding preference (class I HDACs; benzoylhydrazide ZBG): preferentially binds to HDAC3
- inhibition of class I HDACs (class I HDACs): potent and selective inhibitor

- HDAC3 degradation (HDAC3; MDA-MB-468 cells, Fig. 2B): did not induce HDAC3 degradation
Structure (SMILES): CCCNNC(=O)c1ccc(-c2ccc(NC(=O)CCCCCCC(=O)N[C@H](C(=O)N3C[C@@H](O)C[C@@H]3C(=O)N[C@@H](C)c3ccc(-c4scnc4C)cc3)C(C)(C)C)cc2)cc1 [XZ9002-NC]

- binding of HDAC3 compared with other HDACs (HDACs): more strongly
- time for HDAC3 to rebound to the steady level after washout (HDAC3; MDA-MB-468, 125 nM for 14 h then drug-free medium): more than 12 h
- HDAC3 degraded (HDAC3; MDA-MB-468, 125 nM, 8 h treatment): 70%
- start of HDAC3 degradation (HDAC3; MDA-MB-468, 125 nM, time course): ≤ 2 h
- HDAC3 degradation after pre-incubation with proteasome inhibitor MG132 (HDAC3; MDA-MB-468, XZ9002 125 nM, MG132 1 μM for 1 h): blocked
- HDAC3 degradation after pre-incubation with VHL ligand VH032 (HDAC3; MDA-MB-468, XZ9002 125 nM, VH032 10 μM for 1 h): blocked
- change in protein level of HDAC1 (HDAC1): no significant changes
- change in protein level of HDAC2 (HDAC2): no significant changes
- change in protein level of HDAC6 (HDAC6): no significant changes
Structure (SMILES): CCCNNC(=O)c1ccc(-c2ccc(NC(=O)CCCCCCC(=O)N[C@H](C(=O)N3C[C@H](O)C[C@H]3C(=O)N[C@@H](C)c3ccc(-c4scnc4C)cc3)C(C)(C)C)cc2)cc1 [XZ9002]
- histone acetylation ([1]; Fig. 2A and Fig. S2, moderate effects compared to 15 and CRBN-based PROTACs): dose-dependently increased
- potency to induce histone hyperacetylation compared to 15 ([1]; Fig. S2): less potent
- suppression of clonogenic growth compared to XZ9002-NC (T47D): markedly more potent
- suppression of clonogenic growth compared to XZ9002-NC (HCC1143): markedly more potent
- suppression of clonogenic growth compared to XZ9002-NC (BT549): markedly more potent
- inhibition of clonogenic growth compared to XZ9002-NC (MDA-MB-468 cells): more effective
- potency to induce cytotoxicity compared to 15 (Cytotoxicity): less potent
